Source: ChEMBL document CHEMBL1208775, “Synthesis and vasodilative activity of tanshinone IIA derivatives” (Bioorg Med Chem Lett, 2010)

Assays:
[1] = test system: Thoracic aorta; assay: Vasodilatory activity in Wistar rat endothelium-intact thoracic aorta assessed as inhibition of norepinephrine-induced contraction at 100 uM after 20 mins by organ-bath technique; type: functional
Summary of the method: (§1)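 Rat aortic rings in Krebs-Henseleit solution, equilibrated 2 h at 1.5 g basal tension with bath changes every 20 min. Endothelium taken as intact when acetylcholine (1 × 10^-5 mmol) relaxed norepinephrine-precontracted rings by more than 80%. Rings were precontracted with norepinephrine bitartrate (1 × 10^-6 mM) before compound addition. Response is expressed as percent of maximal control norepinephrine contraction. Mean ± SEM, paired t-test.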

[2] = test system: Thoracic aorta; assay: Vasodilatory activity in Wistar rat endothelium-intact thoracic aorta assessed as inhibition of norepinephrine-induced contraction after 20 mins by organ-bath technique; type: functional, tissue-based; summary of the method: as §1

IC50 [2]	SMILES	inhibition at 100 µM [1]	inhibition [2]
–	Cc1c(C(c2ccc(Cl)cc2)c2oc3c(c2C)C(=O)C(=O)c2c-3ccc3c2CCCC3(C)C)oc2c1C(=O)C(=O)c1c-2ccc2c1CCCC2(C)C	1%	–
–	Cc1c(C(c2ccccc2Cl)c2oc3c(c2C)C(=O)C(=O)c2c-3ccc3c2CCCC3(C)C)oc2c1C(=O)C(=O)c1c-2ccc2c1CCCC2(C)C	-29.2%	–
–	Cc1coc2c1C(=O)C(=O)c1c-2ccc2c1CCCC2(C)C [TANSHINONE IIA]	2.92%	–
130 µM	COc1cc(C(c2oc3c(c2C)C(=O)C(=O)c2c-3ccc3c2CCCC3(C)C)c2oc3c(c2C)C(=O)C(=O)c2c-3ccc3c2CCCC3(C)C)ccc1O	42.8%	Dose-dependent effect
–	Cc1c(Br)oc2c1C(=O)C(=O)c1c-2ccc2c1CCCC2(C)C	4.24%	–
–	COc1ccc(C(c2oc3c(c2C)C(=O)C(=O)c2c-3ccc3c2CCCC3(C)C)c2oc3c(c2C)C(=O)C(=O)c2c-3ccc3c2CCCC3(C)C)cc1	11%	–
–	Cc1c(C(c2ccc(O)cc2)c2oc3c(c2C)C(=O)C(=O)c2c-3ccc3c2CCCC3(C)C)oc2c1C(=O)C(=O)c1c-2ccc2c1CCCC2(C)C	15.2%	–
–	Cc1c(C(c2ccc([S+](C)[O-])cc2)c2oc3c(c2C)C(=O)C(=O)c2c-3ccc3c2CCCC3(C)C)oc2c1C(=O)C(=O)c1c-2ccc2c1CCCC2(C)C (stereo not given)	10.3%	–
–	Cc1c(C(c2ccccc2)c2oc3c(c2C)C(=O)C(=O)c2c-3ccc3c2CCCC3(C)C)oc2c1C(=O)C(=O)c1c-2ccc2c1CCCC2(C)C	2.95%	–
260 µM	Cc1c(C(c2cccc(Cl)c2)c2oc3c(c2C)C(=O)C(=O)c2c-3ccc3c2CCCC3(C)C)oc2c1C(=O)C(=O)c1c-2ccc2c1CCCC2(C)C	56%	Dose-dependent effect
–	Cc1c(C(c2ccc(O)c(O)c2)c2oc3c(c2C)C(=O)C(=O)c2c-3ccc3c2CCCC3(C)C)oc2c1C(=O)C(=O)c1c-2ccc2c1CCCC2(C)C	-0.86%	–
–	Cc1c(C(c2cccc([N+](=O)[O-])c2)c2oc3c(c2C)C(=O)C(=O)c2c-3ccc3c2CCCC3(C)C)oc2c1C(=O)C(=O)c1c-2ccc2c1CCCC2(C)C	18.8%	–
480 µM	CC(CO)C1=C(O)C(=O)c2c(ccc3c2CCCC3(C)C)C1=O (stereo not given)	59.2%	Dose-dependent effect
–	Cc1c(C(c2ccc([N+](=O)[O-])cc2)c2oc3c(c2C)C(=O)C(=O)c2c-3ccc3c2CCCC3(C)C)oc2c1C(=O)C(=O)c1c-2ccc2c1CCCC2(C)C	11.4%	–
